Measurements reported in PubChem BioAssay.
Inconclusive results are not listed.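 The calls were made as follows, unless noted: active = RAM network inhibition above 8.4% in each of two replicates, 3 SD over the compound average; inconclusive = above 8.4% inhibition in only one replicate; inactive = 8.4% inhibition or less in each replicate.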

What was measured:
[1] = S. cerevisiae growth inhibition in permissive medium (OD615), pilot counter-assay for S. cerevisiae lifespan shortening project, permissive growth control (AID 705;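 active = growth inhibition above 25% in both replicates, a cutoff set 3 SD above the mean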); settings: OD615, 24 h, at 10 µM, stronger effect = higher value
In short: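 System – S. cerevisiae with engineered DeaD lifespan system · Buffer or medium – SC raffinose/galactose permissive medium · Schedule – cells pre-grown 4 h, then 24 h compound exposure, 30 °C humidified · Technique – culture turbidity as optical density at 615 nm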

[2] = S. cerevisiae growth inhibition in restrictive medium, OD615, pilot screen, restrictive growth control, yeast lifespan reduction project (AID 706;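 active = growth inhibition above a set limit, 3 SD over mean compound inhibition, in both replicates, cut at about 43% in these data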;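 also: modified DeaD lifespan yeast strain shifted to restrictive glucose medium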); settings: OD615, 48 h, at 10 µM, stronger effect = higher value
In short: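 Material: engineered S. cerevisiae DeaD strain / Medium: glucose-based CSMM-D restrictive medium / Compound: single dose of 10 µM compound final, 0.25% DMSO / Timing: 4 h pre-incubation, 48 h exposure at 30 °C / Technique: OD615 absorbance reading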

[3] = doxorubicin toxicity protection in MRP-1 cells – H69AR cells, CellTiter-Glo, duplicate, MRP-1 activator project, pilot screen (AID 807;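 active = viability increase at or above a cutoff of the median across tested compounds plus 3 SD, cut at about 8.5% in these data, passing the limit was not always enough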;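 also: compound pretreatment 18-22 h then 72 h combined with doxorubicin; 0% = doxorubicin alone and 100% = vehicle without doxorubicin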); settings: H69AR viability with doxorubicin, CellTiter-Glo luminescence; at 10 µM; stronger effect = higher value
[4] = viability of HCT116 without oncogenic beta-catenin – human colon tumor cells, pilot screen (AID 823;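 active = cell viability at or below a set limit in both duplicate runs, the limit being the all-compound median minus 4 SD, cut at about 23% in these data, passing the limit was not always enough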;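 also: 0% = wells killed by 20 µM Hyamine and 100% = untreated DMSO cell wells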); settings: HCT116 beta-catenin knockout viability, CellTiter-Glo, 60 h; at 10 µM; stronger effect = lower value
[5] = viability of PTEN-null HCT116 cells – cell-based, HCT116 clonal line, CellTiter-Glo, pilot screen (AID 824;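 active = viability at or below 27.92% in each of two runs, the all-compound median minus 4 SD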;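 also: 0% = 20 µM Hyamine control and 100% = vehicle cell control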); settings: HCT116 PTEN-deleted viability, 60 h, at 10 µM, stronger effect = lower value
[6] = RAM pathway blockade in budding yeast – dse1pr::URA3 reporter, 5-FOA selection, pilot screen (AID 869;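 active = inhibition over a set limit, the all-compound mean plus 3 SD, in both replicate runs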;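 also: 0% = DMSO wells with no growth and 100% = 10 µM 1-NA-PP1 with full growth; RAM network block rescues cells from 5-FOA so hits raise OD615 growth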); settings: S. cerevisiae dse1pr::URA3 5-FOA growth, OD615, 2 d; at 10 µM; stronger effect = higher value; strain carries analog-sensitive mutant Cbk1 kinase
[7] = RAM signaling pathway blockade in yeast – S. cerevisiae, Pdr1DBD-CYC8 efflux-inhibited sensitized strain, primary screen (AID 1298);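 also: 0% = DMSO untreated cells without growth and 100% = 10 µM 1-NA-PP1 full growth; higher means more yeast growth rescued from 5-FOA killing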; settings: S. cerevisiae cbk1-as DSE1-URA3 strain, 5-FOA growth OD615, 2 d; at 50 µM; stronger effect = higher value

CCN(CC)CCNC(=O)Cn1nc(Cc2cccnc2)c2ccccc2c1=O
inactive: growth inhibition [1] -3.85% | growth inhibition [2] -2.59% | viability increase [3] -0.86% | viability [4] 95.7% | viability [5] 97.7% | inhibition [6] -0.35% | RAM network inhibition [7] 1.23%

O=C(NCCC1=CCCCC1)NC1CCCCC1
inactive: growth inhibition [1] -7.04% | growth inhibition [2] 8.29% | viability increase [3] -0.3% | viability [4] 87.2% | viability [5] 87.3% | inhibition [6] 1.33% | RAM network inhibition [7] 5.84%

CCCCOC(=O)c1ccc(NS(=O)(=O)c2cc(-c3nnnn3CC)ccc2OC)cc1
inactive: growth inhibition [1] 3.03% | growth inhibition [2] 2.27% | viability increase [3] -2.06% | viability [4] 91.5% | viability [5] 98% | inhibition [6] 0.93% | RAM network inhibition [7] 4.7%

Cn1c(C(=O)N2CCCC2)cc2c(=O)n(C)c3ccccc3c21
inactive: growth inhibition [1] -2.97% | growth inhibition [2] 3.21% | viability increase [3] -3.32% | viability [4] 102% | viability [5] 95.5% | inhibition [6] 2.04% | RAM network inhibition [7] -0.2%

CCOC(=O)N1CCC(NC(=O)c2cc3c(C)nc4ccccc4c3o2)CC1
inactive: growth inhibition [1] -14.7% | growth inhibition [2] -11.2% | viability increase [3] -3.16% | viability [4] 92.6% | viability [5] 91.5% | inhibition [6] 0.54% | RAM network inhibition [7] 3.54%

Cc1cccc(C)c1NC(=O)C1(NC(=O)c2cnccn2)CCCCC1
inactive: growth inhibition [1] -12.1% | growth inhibition [2] 0.045% | viability increase [3] -2.5% | viability [4] 98.4% | viability [5] 95.1% | inhibition [6] 1.21% | RAM network inhibition [7] 0.32%

COC(=O)C1C(=O)CC(C)(O)C(C(=O)OC)C1c1ccc2c(c1)OCO2 (configuration not stated)
inactive: growth inhibition [1] -10.3% | growth inhibition [2] -17% | viability increase [3] 0.03% | viability [4] 92.3% | viability [5] 98.5% | inhibition [6] 1.74% | RAM network inhibition [7] 0.48%

Cc1ccc(-c2nc(C3CCCN(S(=O)(=O)c4ccc(C)cc4)C3)no2)cc1 (configuration not stated)
inactive: growth inhibition [1] -10.8% | growth inhibition [2] 9.18% | viability increase [3] 5.21% | viability [4] 85.2% | viability [5] 84.3% | inhibition [6] 1.08% | RAM network inhibition [7] -1.57%

Cc1nc(N2CCCCC2)c2sc(=S)n(C)c2n1
inactive: growth inhibition [1] -7.24% | growth inhibition [2] 7.63% | viability increase [3] 1.13% | viability [4] 82.2% | viability [5] 81.9% | inhibition [6] 0.955% | RAM network inhibition [7] 2.15%

CCOC(=O)C1C(=O)CC(C)(O)C(C(=O)OCC)C1/C=C/c1ccccc1 (configuration not stated)
inactive: growth inhibition [1] -4.58% | growth inhibition [2] 2.66% | viability increase [3] -3.71% | viability [4] 94.4% | viability [5] 83.1% | inhibition [6] 0.605% | RAM network inhibition [7] 7.42%

Cc1ccc2c(c1)N(CCCC(=O)NCc1cccnc1)C(=O)CO2
inactive: growth inhibition [1] -13.3% | growth inhibition [2] -16.3% | viability increase [3] 0.96% | viability [4] 95.6% | viability [5] 99.1% | inhibition [6] -0.1% | RAM network inhibition [7] 0.98%

Cc1cc(=O)oc2cc3c(cc12)OCCN3
inactive: growth inhibition [1] 5.96% | growth inhibition [2] 2.04% | viability increase [3] -1.47% | viability [4] 93% | viability [5] 97.6% | inhibition [6] 2.65% | RAM network inhibition [7] 3.78%

COc1ccccc1CCNC(=O)c1cnn2c(C(F)F)cc(C)nc12
inactive: growth inhibition [1] -0.75% | growth inhibition [2] 11.3% | viability increase [3] -0.37% | viability [4] 103% | viability [5] 97.7% | inhibition [6] -0.1% | RAM network inhibition [7] 4.32%

Clc1ccc(CSc2nnc(-c3cccnc3)n2Cc2ccco2)c(Cl)c1
inactive: growth inhibition [1] 1.24% | growth inhibition [2] 34.1% | viability increase [3] -3.29% | viability [4] 87.3% | viability [5] 88.2% | inhibition [6] 2.67% | RAM network inhibition [7] 11.6%

Cc1ccccc1-n1nc2c(c1NC(=O)COc1ccc(Cl)cc1)CS(=O)C2 (configuration not stated)
inactive: growth inhibition [1] -5.57% | growth inhibition [2] -3.5% | viability increase [3] 0.22% | viability [4] 98.3% | viability [5] 92.6% | inhibition [6] 1.46% | RAM network inhibition [7] 1.42%

O=C(CSc1nnc(-c2cccs2)o1)N1CCCCC1
inactive: growth inhibition [1] -2.25% | growth inhibition [2] 11.9% | viability increase [3] 2.11% | viability [4] 104% | viability [5] 115% | inhibition [6] 1.31% | RAM network inhibition [7] 1.38%

CCC(C)C1C(C#N)=C(N)Oc2n[nH]c(-c3ccccc3)c21 (configuration not stated)
inactive: growth inhibition [1] -4.81% | growth inhibition [2] -3.89% | viability increase [3] -2.23% | viability [4] 97.3% | viability [5] 94.3% | inhibition [6] 1.06% | RAM network inhibition [7] 5.9%

COc1cccc(-c2nc(CS(=O)(=O)CC(=O)NCc3ccccc3)c(C)o2)c1
inactive: growth inhibition [1] 6.62% | growth inhibition [2] 8.33% | viability increase [3] -0.84% | viability [4] 94.8% | viability [5] 88.1% | inhibition [6] 1.4% | RAM network inhibition [7] 3.28%

Cn1c(Cn2c(=O)sc3ccccc32)nnc1SCc1ccccc1F
inactive: growth inhibition [1] -4.61% | growth inhibition [2] 5.46% | viability increase [3] -0.13% | viability [4] 96.6% | viability [5] 97.4% | inhibition [6] 2.95% | RAM network inhibition [7] 5.27%

COc1cc(Nc2cc(C)nc3nc(C)nn23)cc(OC)c1OC
inactive: growth inhibition [1] 2.3% | growth inhibition [2] 6.15% | viability increase [3] -1.11% | viability [4] 95.7% | viability [5] 104% | inhibition [6] 0.525% | RAM network inhibition [7] 4.23%

Cc1ccc(O)c(NC(=O)CCC2CCCCC2)c1
inactive: growth inhibition [1] -1.6% | growth inhibition [2] 1.04% | viability increase [3] -3.63% | viability [4] 89.4% | viability [5] 84.5% | inhibition [6] 4.25% | RAM network inhibition [7] 4.08%

Cc1ccccc1-c1noc(-c2cccs2)n1
inactive: growth inhibition [1] 8.34% | growth inhibition [2] 6.79% | viability increase [3] -4.68% | viability [4] 94% | viability [5] 90.4% | inhibition [6] 2.11% | RAM network inhibition [7] 6%

CC(c1ccc(Br)cc1)N1CC23C=CC(O2)C(C(=O)O)C3C1=O (configuration not stated)
inactive: growth inhibition [1] 0.305% | growth inhibition [2] 6.24% | viability increase [3] -0.16% | viability [4] 102% | viability [5] 99.7% | inhibition [6] 1.27% | RAM network inhibition [7] -1.25%

COc1ccc(C2C(C(=O)N3CCCCC3)CCC(=O)N2c2cc(OC)c(OC)c(OC)c2)cc1 (configuration not stated)
inactive: growth inhibition [1] -15% | growth inhibition [2] -5.94% | viability increase [3] -7.12% | viability [4] 100% | viability [5] 89% | inhibition [6] 0.98% | RAM network inhibition [7] 5.22%

O=C(CSc1nnnn1-c1cccc2c1CCCC2)N1CCOCC1
inactive: growth inhibition [1] -3.82% | growth inhibition [2] -27.1% | viability increase [3] -3.02% | viability [4] 95.4% | viability [5] 94.5% | inhibition [6] 0.68% | RAM network inhibition [7] 2.95%

O=C(c1oc(=O)c2ccccc2c1-c1ccccc1)N1CCC(O)CC1
inactive: growth inhibition [1] -2.27% | growth inhibition [2] -0.17% | viability increase [3] -2.96% | viability [4] 97.6% | viability [5] 91.6% | inhibition [6] 1.25% | RAM network inhibition [7] 1.92%

CC(C)OC(=O)C1C2C=CC3(CN(C(C)c4ccc(Br)cc4)C(=O)C13)O2 (configuration not stated)
inactive: growth inhibition [1] -19.3% | growth inhibition [2] -19.3% | viability increase [3] -2.07% | viability [4] 96.8% | viability [5] 94.1% | inhibition [6] 0.395% | RAM network inhibition [7] 6.84%

COc1ccccc1-c1cc(C(F)(F)F)nc(N2CCN(c3ccccc3)CC2)n1
inactive: growth inhibition [1] -2.88% | growth inhibition [2] -13.6% | viability increase [3] -1.89% | viability [4] 77.5% | viability [5] 78.8% | inhibition [6] 3.9% | RAM network inhibition [7] 4.72%

COc1ccccc1-c1nc2n(n1)C(c1ccccc1Cl)C(C(N)=O)=C(C)N2 (configuration not stated)
inactive: growth inhibition [1] -11.6% | growth inhibition [2] -6.96% | viability increase [3] -6.22% | viability [4] 91% | viability [5] 85.9% | inhibition [6] -0.085% | RAM network inhibition [7] -1.52%

NCCCC(=O)N1c2ccccc2Sc2ccccc21
inactive: growth inhibition [1] -16% | growth inhibition [2] 3.53% | viability increase [3] -2.97% | viability [4] 73.2% | viability [5] 73.9% | inhibition [6] 2.5% | RAM network inhibition [7] 0.52%

CCOC(=O)C(C)Sc1nnc(Cc2cc(=O)[nH]c(=O)[nH]2)n1-c1ccc(OCC)cc1 (configuration not stated)
inactive: growth inhibition [1] 2.12% | growth inhibition [2] -6.84% | viability increase [3] -0.85% | viability [4] 109% | viability [5] 101% | inhibition [6] 0.75% | RAM network inhibition [7] 2.89%

CS(=O)(=O)N1Cc2ccccc2CC1C(=O)Nc1ccccc1C(N)=O (configuration not stated)
inactive: growth inhibition [1] -2.29% | growth inhibition [2] -1.52% | viability increase [3] -1.04% | viability [4] 108% | viability [5] 97% | inhibition [6] 3.26% | RAM network inhibition [7] 7.36%

COc1ccc(C2OC(=O)CC2C(=O)N2CCN(c3cc(Cl)ccc3C)CC2)cc1OC (configuration not stated)
inactive: growth inhibition [1] -0.42% | growth inhibition [2] 4.67% | viability increase [3] -2.26% | viability [4] 96.8% | viability [5] 95.5% | inhibition [6] 0.44% | RAM network inhibition [7] 2.7%

O=C(Cc1ccc2c(c1)OCCO2)c1c(O)cc(O)cc1O
inactive: growth inhibition [1] -12.3% | growth inhibition [2] -4.45% | viability increase [3] -1.79% | viability [4] 96.1% | viability [5] 94% | inhibition [6] 3.34% | RAM network inhibition [7] 6.58%

COc1ccc(C2C=C(c3ccc(C)c(C)c3)Nc3ncnn32)c(OC)c1OC (configuration not stated)
inactive: growth inhibition [1] -5.12% | growth inhibition [2] 11.7% | viability increase [3] -4.29% | viability [4] 40.4% | viability [5] 34.3% | inhibition [6] 0.775% | RAM network inhibition [7] -1.46%

CCOc1ccc(-n2c(Cc3cc(=O)[nH]c(=O)[nH]3)nnc2SCc2cccnc2)cc1
inactive: growth inhibition [1] 2.83% | growth inhibition [2] 5.83% | viability increase [3] 1.08% | viability [4] 107% | viability [5] 105% | inhibition [6] 1.84% | RAM network inhibition [7] 0.84%
